Results taken from ChEMBL document CHEMBL1255454, “Systematic approach to optimizing specifically targeted antimicrobial peptides against Streptococcus mutans” (2010).
≈ marks a conversion by molar mass, not a printed value. Calls of active or inactive are those of the source. No cut-off for these calls is given here. Square brackets hold non-standard residues; d marks the D form. Peptide text beside a SMILES is read from it. Aoc = NCCCCCCCC(=O)O

How the values were obtained:
Streptococcus mitis = assay: Antimicrobial activity against Streptococcus mitis ATCC 903 after 16 to 20 hrs by broth microdilution assay; format: functional
Outline: (§1)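 Broth microdilution. Twofold peptide dilutions were made in 50% BHI–50% sterile water for oral streptococci and in 1× Mueller-Hinton broth for the other bacteria. First round 500 to 0.97 µg/ml; a second round of 64 to 0.5 µg/ml was run in some cases, reporting its mode. Inoculum ~1 × 10^5 CFU/ml, 37°C for 16–20 h. Read A600; MIC taken as complete inhibition or ≥90% turbidity reduction versus peptide-free control.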

Streptococcus mutans [1] = assay: Antimicrobial activity against Streptococcus mutans UA159 after 16 to 20 hrs by broth microdilution assay; format: functional; outline: as §1
Pseudomonas aeruginosa = assay: Antimicrobial activity against Pseudomonas aeruginosa PAK after 16 to 20 hrs by broth microdilution assay; format: functional; outline: as §1
Staphylococcus aureus = assay: Antimicrobial activity against methicillin-resistant Staphylococcus aureus after 16 to 20 hrs by broth microdilution assay; format: functional
Outline: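 MRSA grown aerobically in BHI at 37°C. Broth microdilution: 2-fold peptide dilutions in 1× Mueller-Hinton broth, first round 500 to 0.97 µg/ml; if activity below 62.5 µg/ml, sometimes a second round at 64 to 0.5 µg/ml, reporting the mode. Inoculum ~1 × 10^5 CFU/ml, 37°C for 16-20 h. A600 read. MIC = lowest concentration giving complete inhibition or ≥90% turbidity reduction versus peptide-free control.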

Streptococcus sanguinis = assay: Antimicrobial activity against Streptococcus sanguinis NY101 after 16 to 20 hrs by broth microdilution assay; format: functional; outline: as §1
[2] = Antimicrobial activity against Streptococcus gordonii Challis DL1 after 16 to 20 hrs by broth microdilution assay; format: functional, Streptococcus gordonii str. Challis; outline: as §1
Streptococcus mutans [3] = assay: Antimicrobial activity against Streptococcus mutans UA159 assessed as inhibition of bacterial biofilm formation at 25 uM after 3 mins by fluorescence assay; format: functional
Outline: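 S. mutans UA159 overnight culture was diluted 1:5,000 in TH with 1% sucrose and grown as biofilm for 24 h. Biofilms were exposed 3 min at room temperature to 25 µM fluorescein-labelled peptide in HEPES/NaHCO3/NaCl/MgCl2 buffer with 0.1% CTAB, pH 7.4, then washed twice. Green fluorescence images were taken and biofilm-associated green pixels quantified as binding intensity units.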

Enterococcus faecalis = assay: Antimicrobial activity against Enterococcus faecalis after 16 to 20 hrs by broth microdilution assay; format: functional; outline: as §1
Escherichia coli = assay: Antimicrobial activity against Escherichia coli W3110 after 16 to 20 hrs by broth microdilution assay; format: functional; outline: as §1

Compound | MIC (Streptococcus mitis) | MIC (Streptococcus mutans [1]) | MIC (Pseudomonas aeruginosa) | MIC (Staphylococcus aureus) | MIC (Streptococcus sanguinis) | MIC [2] | inhibition (Streptococcus mutans [3]) | MIC (Enterococcus faecalis) | MIC (Escherichia coli)
H-RWRRLLKKLHHLLH-NH2 | 32 µg/mL | 8 µg/mL | 8 µg/mL | 16 µg/mL | 16 µg/mL | 16 µg/mL |  |  | 
H-LQLLKQLLKLLKQFSATFIKHFIHRF-NH2 | 32 µg/mL | 8 µg/mL | 32 µg/mL | 32 µg/mL | 16 µg/mL | 16 µg/mL |  |  | 
H-FIKHFIHRFSATLQLLKQLLKLLKQF-NH2 | 32 µg/mL | 16 µg/mL | 32 µg/mL | 62.5 µg/mL | 16 µg/mL | 8 µg/mL |  |  | 
H-FHFHLHF-NH2 |  | 8 µg/mL | 16 µg/mL | 32 µg/mL | 16 µg/mL |  | Active | 16 µg/mL | 8 µg/mL
CC[C@H](C)[C@H](NC(=O)[C@H](Cc1ccccc1)NC(=O)CCCCCCCNC(=O)[C@H](Cc1ccccc1)NC(=O)[C@H](Cc1c[nH]c2ccccc12)NC(=O)[C@H](CCCNC(=N)N)NC(=O)[C@H](Cc1c[nH]c2ccccc12)NC(=O)[C@H](CCCNC(=N)N)NC(=O)[C@H](Cc1c[nH]c2ccccc12)NC(=O)[C@@H](N)CCCNC(=N)N)C(=O)N[C@@H](CCCCN)C(=O)N[C@@H](Cc1cnc[nH]1)C(=O)N[C@@H](Cc1ccccc1)C(=O)N[C@H](C(=O)N[C@@H](Cc1cnc[nH]1)C(=O)N[C@@H](CCCNC(=N)N)C(=O)N[C@@H](Cc1ccccc1)C(N)=O)[C@@H](C)CC (H-RWRWRWF[Aoc]FIKHFIHRF-NH2) | 32 µg/mL (≈ 12.5 µM) | 32 µg/mL (≈ 12.5 µM) | 125 µg/mL (≈ 48.8 µM) | 62.5 µg/mL (≈ 24.4 µM) | 32 µg/mL (≈ 12.5 µM) | 62.5 µg/mL (≈ 24.4 µM) |  |  | 
H-LQLLKQLLKLLKQF-NH2 | 16 µg/mL | 8 µg/mL | 8 µg/mL | 16 µg/mL | 8 µg/mL | 8 µg/mL |  |  | 
CC[C@H](C)[C@H](NC(=O)[C@H](Cc1ccccc1)NC(=O)CCCCCCCNC(=O)[C@H](Cc1ccccc1)NC(=O)[C@H](CCC(N)=O)NC(=O)[C@H](CCCCN)NC(=O)[C@H](CC(C)C)NC(=O)[C@H](CC(C)C)NC(=O)[C@H](CCCCN)NC(=O)[C@H](CC(C)C)NC(=O)[C@H](CC(C)C)NC(=O)[C@H](CCC(N)=O)NC(=O)[C@H](CCCCN)NC(=O)[C@H](CC(C)C)NC(=O)[C@H](CC(C)C)NC(=O)[C@H](CCC(N)=O)NC(=O)[C@@H](N)CC(C)C)C(=O)N[C@@H](CCCCN)C(=O)N[C@@H](Cc1cnc[nH]1)C(=O)N[C@@H](Cc1ccccc1)C(=O)N[C@H](C(=O)N[C@@H](Cc1cnc[nH]1)C(=O)N[C@@H](CCCNC(=N)N)C(=O)N[C@@H](Cc1ccccc1)C(N)=O)[C@@H](C)CC (H-LQLLKQLLKLLKQF[Aoc]FIKHFIHRF-NH2) | 32 µg/mL (≈ 10.3 µM) | 8 µg/mL (≈ 2.59 µM) | 32 µg/mL (≈ 10.3 µM) | 62.5 µg/mL (≈ 20.2 µM) | 32 µg/mL (≈ 10.3 µM) | 16 µg/mL (≈ 5.17 µM) |  |  | 
CC[C@H](C)[C@H](NC(=O)[C@H](Cc1ccccc1)NC(=O)[C@H](Cc1cnc[nH]1)NC(=O)[C@H](CCCCN)NC(=O)[C@@H](NC(=O)[C@@H](N)Cc1ccccc1)[C@@H](C)CC)C(=O)N[C@@H](Cc1cnc[nH]1)C(=O)N[C@@H](CCCNC(=N)N)C(=O)N[C@@H](Cc1ccccc1)C(=O)NCCCCCCCC(=O)N[C@@H](CCCNC(=N)N)C(=O)N[C@@H](Cc1c[nH]c2ccccc12)C(=O)N[C@@H](CCCNC(=N)N)C(=O)N[C@@H](CCCNC(=N)N)C(=O)N[C@@H](CC(C)C)C(=O)N[C@@H](CC(C)C)C(=O)N[C@@H](CCCCN)C(=O)N[C@@H](CCCCN)C(=O)N[C@@H](CC(C)C)C(=O)N[C@@H](Cc1cnc[nH]1)C(=O)N[C@@H](Cc1cnc[nH]1)C(=O)N[C@@H](CC(C)C)C(=O)N[C@@H](CC(C)C)C(=O)N[C@@H](Cc1cnc[nH]1)C(N)=O (H-FIKHFIHRF[Aoc]RWRRLLKKLHHLLH-NH2) | 32 µg/mL (≈ 9.78 µM) | 16 µg/mL (≈ 4.89 µM) | 62.5 µg/mL (≈ 19.1 µM) | 62.5 µg/mL (≈ 19.1 µM) | 32 µg/mL (≈ 9.78 µM) | 32 µg/mL (≈ 9.78 µM) | Active |  | 
H-FIKHFIHRFSGGRWRRLLKKLHHLLH-NH2 | 62.5 µg/mL | 16 µg/mL | 32 µg/mL | 32 µg/mL | 16 µg/mL | 32 µg/mL |  |  | 
H-FIKHFIHRFGGGIKQLLHFFQRF-NH2 | 16 µg/mL | 8 µg/mL | 125 µg/mL | 62.5 µg/mL | 32 µg/mL | 32 µg/mL |  |  | 
H-RWRWRWFSGGFIKHFIHRF-NH2 | 32 µg/mL | 8 µg/mL | 62.5 µg/mL | 32 µg/mL | 32 µg/mL | 32 µg/mL |  |  | 
H-RWRWRWFSATFIKHFIHRF-NH2 | 16 µg/mL | 8 µg/mL | 62.5 µg/mL | 62.5 µg/mL | 32 µg/mL | 62.5 µg/mL |  |  | 
